Test results: ChEMBL document CHEMBL4715721, “Synthesis and optimization of novel allylated mono-carbonyl analogs of curcumin (MACs) act as potent anti-inflammatory agents against LPS-induced acute lung injury (ALI) in rats” (Eur J Med Chem, 2016)
In brackets after ≈: the same amount, converted by molar mass. Each block holds one compound with its values, some of them ahead of it. Activity calls are given as the source filed them. No cut-off for these calls is given here.

Tests used:
[1] = tested on: RAW264.7; assay: Antiinflammatory activity in mouse RAW264.7 cells assessed as decrease in LPS-induced IL-6 secretion at 10 microM incubated for 30 mins followed by LPS stimulation and measured after 24 hrs by ELISA relative to control; format: functional; conditions: RAW264.7, 24.5 h, time 1470 min
Summary of the method: (§1)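 RAW264.7 cells in DMEM with 10% FBS at 37 °C, 5% CO₂; pretreated with 10 μM for 30 min, then LPS 0.5 μg/mL for 24 h. Medium TNF-α and IL-6 measured by ELISA and normalized to total protein of viable cells; percent inhibition, mean ± SD of three experiments.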

[2] = tested on: RAW264.7; assay: Antiinflammatory activity in mouse RAW264.7 cells assessed as decrease in LPS-induced TNF-alpha secretion at 10 microM incubated for 30 mins followed by LPS stimulation and measured after 24 hrs by ELISA relative to control; format: functional; conditions: RAW264.7, 24.5 h, time 1470 min; summary of the method: as §1
[3] = Cytotoxicity against human HL7702 cells assessed as cell survival rate at 10 uM incubated for 24 hrs by MTT assay; format: cell-based; conditions: HL7702 (L02) cells, read-out: Activity
Summary of the method: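 HL-7702 human normal hepatic cells exposed to 10 μM compound for 24 h; viability measured by MTT assay and given as survival rate, mean ± SD of three experiments.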

[4] = Octanol-water partition coefficient, logP of compound; format: physicochemical
[5] = tested on: RAW264.7; assay: (§2) Cytotoxicity against mouse RAW264.7 cells assessed as cell survival rate at 10 uM; format: cell-based; conditions: raw264.7, 10 µM
[6] = Aqueous kinetic solubility of compound at pH 7.4; format: physicochemical; conditions: read-out: Kinetic_solubility
[7] = tested on: RAW264.7; assay: Antiinflammatory activity in mouse RAW264.7 cells assessed as decrease in LPS-induced IL-6 secretion incubated for 30 mins followed by LPS stimulation and measured after 24 hrs by ELISA; format: functional, cell-based; conditions: dose 1-10 µM, time 1470.0 min
Summary of the method: (§3)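 RAW264.7 cells seeded at 4.0×10^5/plate overnight; pretreated at 1, 2.5, 5 or 10 μM for 30 min, then with or without LPS 0.5 μg/mL for 24 h. Medium IL-6 and TNF-α measured by ELISA and normalized to total protein; percent of LPS control, mean ± SEM of three independent experiments.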

[8] = tested on: RAW264.7; assay: Antiinflammatory activity in mouse RAW264.7 cells assessed as decrease in LPS-induced TNF-alpha secretion incubated for 30 mins followed by LPS stimulation and measured after 24 hrs by ELISA; format: functional, cell-based; conditions: dose 1-10 µM, time 1470.0 min; summary of the method: as §3
[9] = tested on: Mus musculus; assay: Antiinflammatory activity against LPS-induced septic shock C57BL/6 mouse model assessed as proportion of died animals at 10 mg/kg, iv administered daily before LPS administration and monitored for 7 days (reference value: 100%); format: functional; conditions: time 7 day
Summary of the method: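 Male C57BL/6 mice, n = 10 per group, were given the test agent as its hydrochloride salt (10 mg/kg IV) or saline vehicle. LPS (20 mg/kg IP) was injected afterwards. Survival was recorded every 24 h for 7 days after LPS.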

[10] = tested on: Rattus norvegicus; assay: Antiinflammatory activity against LPS-induced acute lung injury rat model assessed as reduction in lung wet/dry ratio at 10 to 20 mg/kg administered before LPS instillation and measured after 6 hrs; format: functional, organism-based; conditions: dose 10-20 mg/kg
Summary of the method: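 Edema index in rats killed 6 h after intratracheal LPS, with pretreatment at 10 or 20 mg/kg: right upper lung lobe excised, blotted and weighed wet, then dried at 65 °C for 48 h and reweighed; wet/dry weight ratio calculated.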

[11] = tested on: Rattus norvegicus; assay: Antiinflammatory activity against LPS-induced acute lung injury rat model assessed as reduction in total protein content in BALF at 10 to 20 mg/kg administered before LPS instillation and measured after 6 hrs by BCA protein assay; format: functional, organism-based; conditions: dose 10-20 mg/kg
Summary of the method: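 Left lung lavaged with saline (3 × 1.5 mL) 6 h after intratracheal LPS in rats pretreated at 10 or 20 mg/kg; lavage spun at 1000 rpm for 10 min; supernatant protein measured by BCA assay.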

[12] = tested on: Rattus norvegicus; assay: Antiinflammatory activity against LPS-induced acute lung injury rat model assessed as reduction in lung edema at 10 to 20 mg/kg administered before LPS instillation and measured after 6 hrs by hematoxylin and eosin staining based microscopic analysis; format: functional, organism-based; conditions: dose 10-20 mg/kg
Summary of the method: (§4)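 Rats pretreated at 10 or 20 mg/kg, then intratracheal LPS; lungs taken 6 h later, fixed in 4% paraformaldehyde, paraffin-embedded, cut at 5 μm, stained with hematoxylin-eosin, and examined by light microscopy for edema, hemorrhage, cell infiltration and epithelial/endothelial damage.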

[13] = tested on: Rattus norvegicus; assay: Antiinflammatory activity against LPS-induced acute lung injury rat model assessed as reduction in alveolar hemorrhage in lungs at 10 to 20 mg/kg administered before LPS instillation and measured after 6 hrs by hematoxylin and eosin staining based microscopic analysis; format: functional, organism-based; conditions: dose 10-20 mg/kg; summary of the method: as §4
[14] = tested on: Rattus norvegicus; assay: (§5) Antiinflammatory activity against LPS-induced acute lung injury rat model assessed as reduction in inflammatory cell infiltration in lungs at 10 to 20 mg/kg administered before LPS instillation and measured after 6 hrs by hematoxylin and eosin staining based microscopic analysis; format: functional, organism-based; conditions: dose 10-20 mg/kg; summary of the method: as §4
[15] = tested on: Rattus norvegicus; assay: as §5, with “in destruction of epithelial and endothelial” for “in inflammatory”, “cell structure” for “cell infiltration”; format: functional, organism-based; conditions: dose 10-20 mg/kg; summary of the method: as §4
[16] = tested on: Rattus norvegicus; assay: Antiinflammatory activity against LPS-induced acute lung injury rat model assessed as reduction in IL-6 level in BALF at 10 to 20 mg/kg administered before LPS instillation and measured after 6 hrs by ELISA; format: functional, organism-based; conditions: dose 10-20 mg/kg
Summary of the method: (§6)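 Rats given intratracheal LPS after pretreatment at 10 or 20 mg/kg; killed 6 h after LPS under anaesthesia; BALF and lung collected. BALF IL-6 and TNF-α measured by ELISA in BALF supernatant; serum IL-6 measured; BALF total cells counted; lung MPO activity and TNF-α immunostaining assessed.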

[17] = tested on: Rattus norvegicus; assay: Antiinflammatory activity against LPS-induced acute lung injury rat model assessed as reduction in TNF-alpha level in BALF at 10 to 20 mg/kg administered before LPS instillation and measured after 6 hrs by ELISA; format: functional, organism-based; conditions: dose 10-20 mg/kg; summary of the method: as §6
[18] = tested on: Rattus norvegicus; assay: Antiinflammatory activity against LPS-induced acute lung injury rat model assessed as reduction in IL-6 level in serum at 10 to 20 mg/kg administered before LPS instillation and measured after 6 hrs by ELISA; format: functional, organism-based; conditions: dose 10-20 mg/kg; summary of the method: as §6
[19] = tested on: Rattus norvegicus; assay: Antiinflammatory activity against LPS-induced acute lung injury rat model assessed as decrease in neutrophil infiltration in lungs by measuring decrease in MPO activity at 10 to 20 mg/kg administered before LPS instillation and measured after 6 hrs; format: functional, organism-based; conditions: dose 10-20 mg/kg; summary of the method: as §6
[20] = tested on: Rattus norvegicus; assay: Antiinflammatory activity against LPS-induced acute lung injury rat model assessed as reduction in total cells in BALF at 10 to 20 mg/kg administered before LPS instillation and measured after 6 hrs; format: functional, organism-based; conditions: dose 10-20 mg/kg; summary of the method: as §6
[21] = tested on: Rattus norvegicus; assay: Antiinflammatory activity against LPS-induced acute lung injury rat model assessed as reduction in CD-68 stained macrophage numbers in lungs at 10 to 20 mg/kg administered before LPS instillation and measured after 6 hrs by immunohistochemical analysis; format: functional, organism-based; conditions: dose 10-20 mg/kg
Summary of the method: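 Lung sections from rats given intratracheal LPS, pretreated at 10 or 20 mg/kg, killed 6 h after LPS; immunohistochemistry for the macrophage marker CD68, with CD68-positive cells counted.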

[22] = tested on: Rattus norvegicus; assay: Antiinflammatory activity against LPS-induced acute lung injury rat model assessed as reduction in TNFalpha expression in lung tissue at 10 to 20 mg/kg administered before LPS instillation and measured after 6 hrs by immunohistochemical analysis; format: functional, organism-based; conditions: dose 10-20 mg/kg; summary of the method: as §6
[23] = tested on: BEAS-2B; assay: Antiinflammatory activity in human BEAS-2B cells assessed as reduction in LPS-induced IL-6 mRNA expression incubated for 30 mins followed by LPS stimulation and measured after 24 hrs by qRT-PCR analysis; format: functional, cell-based; conditions: dose 10-20 µM, time 1470.0 min
Summary of the method: (§7)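 Beas-2B cells seeded at 7.0×10^5/plate overnight at 37 °C, 5% CO₂; pretreated with 10 μM for 30 min, then LPS 1 μg/mL for 24 h. Total RNA extracted with TRIZOL; two-step SYBR Green RT-qPCR. Expressed as percent of LPS control; mean ± SEM of three independent experiments.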

[24] = tested on: BEAS-2B; assay: Antiinflammatory activity in human BEAS-2B cells assessed as reduction in LPS-induced IL-1beta mRNA expression incubated for 30 mins followed by LPS stimulation and measured after 24 hrs by qRT-PCR analysis; format: functional, cell-based; conditions: dose 10-20 µM, time 1470.0 min; summary of the method: as §7
[25] = tested on: BEAS-2B; assay: Antiinflammatory activity in human BEAS-2B cells assessed as reduction in LPS-induced TNFalpha mRNA expression incubated for 30 mins followed by LPS stimulation and measured after 24 hrs by qRT-PCR analysis; format: functional, cell-based; conditions: dose 10-20 µM, time 1470.0 min; summary of the method: as §7
[26] = tested on: BEAS-2B; assay: Antiinflammatory activity in human BEAS-2B cells assessed as reduction in LPS-induced VCAM-1 mRNA expression incubated for 30 mins followed by LPS stimulation and measured after 24 hrs by qRT-PCR analysis; format: functional, cell-based; conditions: dose 10-20 µM, time 1470.0 min; summary of the method: as §7
[27] = Chemical stability of compound in PBS buffer containing 5% DMSO at pH 7.4 measured every 5 mins for 25 mins by UV-Vis absorption spectral analysis; format: physicochemical; conditions: pH 7.4, 25 min
Summary of the method: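 Compound diluted from 1 mM stock in phosphate buffer pH 7.4 containing 5% DMSO; UV-visible spectra recorded from 250 to 600 nm at 25 °C in a 1 cm quartz cuvette, every 5 min for 25 min.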

[28] = as §2; format: cell-based; conditions: RAW264.7 cells, read-out: Activity

Compound: C=CCc1cc(/C=C2\CN(C(C)C)C/C(=C\c3ccc(O)c(CC=C)c3)C2=O)ccc1O
inhibition at 10 µM [1]: 71.6% | viability at 24 h, 10 µM [3]: 85.1% | Activity [5]: Non-Toxic

Compound: C=CCc1cc(/C=C2\CN(CCC)C/C(=C\c3ccc(O)c(CC=C)c3)C2=O)ccc1O
inhibition at 10 µM [1]: 76.1% | viability at 24 h, 10 µM [3]: 75.2% | Activity [5]: Non-Toxic

Compound: C=CCc1cc(/C=C2\CN(C3CC3)C/C(=C\c3ccc(N4CCN(C)CC4)cc3)C2=O)ccc1O
inhibition at 10 µM [1]: 83.3% | inhibition at 10 µM [2]: 43.8% | viability at 24 h, 10 µM [3]: 90.3% | logP [4]: 3.48 | solubility kinetic [6]: 22.5 mg/mL (≈ 47.9 mM) | inhibition [7]: Dose-dependent effect | inhibition [8]: Dose-dependent effect | Activity [9]: 50% | Activity [10]: Active | Activity [11]: Active | Activity [12]: Active | Activity [13]: Active | Activity [14]: Active | Activity [15]: Active | Activity [16]: Active | Activity [17]: Active | Activity [18]: Active | Activity [19]: Active | Activity [20]: Active | Activity [21]: Active | Activity [22]: Active | Activity [23]: Dose-dependent effect | Activity [24]: Dose-dependent effect | Activity [25]: Dose-dependent effect | Activity [26]: Dose-dependent effect | Stabilty [27]: Stable

Compound: C=CCc1cc(/C=C2\CN(C3CC3)C/C(=C\c3ccc(N4CCOCC4)cc3)C2=O)ccc1O
inhibition at 10 µM [1]: 59.8% | inhibition at 10 µM [2]: 8.19% | viability at 24 h, 10 µM [3]: 94.3% | logP [4]: 3.21 | solubility kinetic [6]: 19.4 mg/mL (≈ 42.5 mM)

Compound: C=CCc1cc(/C=C2\CN(C3CC3)C/C(=C\c3ccc(N(C)C)cc3)C2=O)ccc1O
inhibition at 10 µM [1]: 74.4% | inhibition at 10 µM [2]: 35% | viability at 24 h, 10 µM [3]: 89.4% | logP [4]: 3.5 | solubility kinetic [6]: 17.1 mg/mL (≈ 41.2 mM)

Compound: C=CCc1cc(/C=C2\CN(C(=O)c3ccc(Cl)cc3)C/C(=C\c3ccc(O)c(CC=C)c3)C2=O)ccc1O
inhibition at 10 µM [1]: 89.2% | viability at 24 h, 10 µM [3]: 66.2% | viability at 10 µM [28]: < 70%

Further lines, with some results ahead:

logP [4]: 4.08
Compound: C=CCc1cc(/C=C2\CN(C3CC3)C/C(=C\c3ccc(N(CC)CC)cc3)C2=O)ccc1O
inhibition at 10 µM [1]: 71.9% | inhibition at 10 µM [2]: 32.1% | viability at 24 h, 10 µM [3]: 94%

logP [4]: 4.33
Compound: C=CCc1cc(/C=C2\CN(C3CC3)C/C(=C\c3ccc(N4CCCC4)cc3)C2=O)ccc1O
inhibition at 10 µM [1]: 49.9% | inhibition at 10 µM [2]: 17.6% | viability at 24 h, 10 µM [3]: 95.5%

Stabilty [27]: Stable
Compound: C=CCc1cc(/C=C/C(=O)/C=C/c2ccc(O)c(CC=C)c2)ccc1O
inhibition at 10 µM [1]: 59.6% | inhibition at 10 µM [2]: 7.15% | viability at 24 h, 10 µM [3]: 73.3% | Activity [5]: Non-Toxic
